Assay results published in ChEMBL document CHEMBL2074053, “Modified jatrophane diterpenes as modulators of multidrug resistance from Euphorbia dendroides L” (Bioorg Med Chem, 2003).

How the values were obtained:
Type in all cases: functional, cell-based
Details in all cases: k562/r7, 5 µM
[1] = biological target: T1, ATP-dependent translocase ABCB1 (Homo sapiens, UniProt P08183); test: TP_TRANSPORTER: inhibition of Daunomycin efflux (Daunomycin: 10 uM, 13alpha-OH Terracinolide B: 5 uM) in K562/R7 cells
T1 sequence (P08183 whole entry): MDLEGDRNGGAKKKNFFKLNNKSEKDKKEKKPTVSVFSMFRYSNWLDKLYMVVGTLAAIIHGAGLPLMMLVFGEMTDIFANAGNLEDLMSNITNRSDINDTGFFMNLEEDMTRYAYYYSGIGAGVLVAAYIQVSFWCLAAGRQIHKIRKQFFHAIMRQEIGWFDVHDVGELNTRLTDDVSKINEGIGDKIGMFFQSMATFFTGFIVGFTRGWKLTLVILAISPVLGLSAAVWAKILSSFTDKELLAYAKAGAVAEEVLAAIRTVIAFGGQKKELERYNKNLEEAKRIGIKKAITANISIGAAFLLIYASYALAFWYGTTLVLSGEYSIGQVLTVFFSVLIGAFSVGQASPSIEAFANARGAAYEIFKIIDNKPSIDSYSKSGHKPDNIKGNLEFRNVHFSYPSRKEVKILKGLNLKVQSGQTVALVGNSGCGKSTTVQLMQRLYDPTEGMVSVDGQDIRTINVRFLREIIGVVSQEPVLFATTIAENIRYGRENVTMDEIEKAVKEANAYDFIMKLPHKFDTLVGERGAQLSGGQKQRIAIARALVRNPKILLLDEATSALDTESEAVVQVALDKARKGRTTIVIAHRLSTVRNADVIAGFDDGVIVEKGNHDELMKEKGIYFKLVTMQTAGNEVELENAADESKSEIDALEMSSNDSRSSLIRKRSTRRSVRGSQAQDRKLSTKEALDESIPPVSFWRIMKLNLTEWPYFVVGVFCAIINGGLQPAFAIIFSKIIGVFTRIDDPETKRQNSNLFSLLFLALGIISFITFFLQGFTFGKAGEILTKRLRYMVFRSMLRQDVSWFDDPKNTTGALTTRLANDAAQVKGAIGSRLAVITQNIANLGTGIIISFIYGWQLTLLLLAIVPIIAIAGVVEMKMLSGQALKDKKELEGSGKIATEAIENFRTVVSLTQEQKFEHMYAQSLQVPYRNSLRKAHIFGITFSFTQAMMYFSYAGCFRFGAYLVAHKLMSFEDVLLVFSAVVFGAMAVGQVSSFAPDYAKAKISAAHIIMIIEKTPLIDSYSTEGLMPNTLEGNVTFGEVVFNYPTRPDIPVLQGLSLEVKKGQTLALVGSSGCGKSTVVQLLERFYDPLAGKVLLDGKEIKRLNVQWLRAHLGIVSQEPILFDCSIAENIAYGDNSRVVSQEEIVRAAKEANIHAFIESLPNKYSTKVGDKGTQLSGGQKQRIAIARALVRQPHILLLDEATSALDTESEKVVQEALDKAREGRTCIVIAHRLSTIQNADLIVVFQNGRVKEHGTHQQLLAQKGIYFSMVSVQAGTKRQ
Outline: (§1)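 Cells washed twice in ice-cold PBS and held on ice. Intracellular daunomycin read by flow cytometry. Efflux inhibition is the fluorescence shift relative to 2 µM cyclosporin A as positive control. Duplicates, at least three separate experiments.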

[2] = biological target: T1, ATP-dependent translocase ABCB1; test: TP_TRANSPORTER: inhibition of Daunomycin efflux (Daunomycin: 10 uM, 13alpha-OH Terracinolide G: 5 uM) in K562/R7 cells; outline: as §1
[3] = biological target: T1, ATP-dependent translocase ABCB1; test: TP_TRANSPORTER: inhibition of Daunomycin efflux (Daunomycin: 10 uM, Terracinolide L: 5 uM) in K562/R7 cells; outline: as §1
[4] = biological target: T1, ATP-dependent translocase ABCB1; test: TP_TRANSPORTER: inhibition of Daunomycin efflux (Daunomycin: 10 uM, Epiabeodendroidin F: 5 uM) in K562/R7 cells; outline: as §1
[5] = biological target: T1, ATP-dependent translocase ABCB1; test: TP_TRANSPORTER: inhibition of Daunomycin efflux (Daunomycin: 10 uM, Terracinolide B: 5 uM) in K562/R7 cells; outline: as §1
[6] = biological target: T1, ATP-dependent translocase ABCB1; test: TP_TRANSPORTER: inhibition of Daunomycin efflux (Daunomycin: 10 uM, Terracinolide C: 5 uM) in K562/R7 cells; outline: as §1
[7] = biological target: T1, ATP-dependent translocase ABCB1; test: TP_TRANSPORTER: inhibition of Daunomycin efflux (Daunomycin: 10 uM, Terracinolide K: 5 uM) in K562/R7 cells; outline: as §1

In the case of `CC(=O)O[C@H]1[C@@H](OC(C)=O)C(C)(C)/C=C/[C@@](C)(O)C(=O)[C@@]2(OC(C)=O)C[C@@](C)(OC(C)=O)[C@H](OC(C)=O)[C@@H]2[C@H]2OC(=O)CC[C@@]2(OC(C)=O)[C@@H]1OC(=O)C(C)C`, the Activity [1] is reported as “inhibitor [+]”.
`CC(=O)O[C@H]1[C@@H](OC(C)=O)C(C)(C)/C=C/[C@@](C)(O)C(=O)[C@@]2(O)C[C@@](C)(OC(C)=O)[C@H](OC(C)=O)[C@@H]2[C@H]2OC(=O)CC[C@@]2(OC(C)=O)[C@@H]1OC(=O)C(C)C` was tested, and the Activity [2] was “inhibitor [+]”.
`CC(=O)O[C@H]1[C@@H](OC(C)=O)C(C)(C)/C=C/[C@H](C)C(=O)[C@@]2(OC(C)=O)C[C@@](C)(O)[C@H](OC(C)=O)[C@@H]2[C@H]2OC(=O)CC[C@@]2(OC(=O)C(C)C)[C@@H]1OC(=O)C(C)C` was tested, and the Activity [3] was “is not an inhibitor [-]”.
In the case of `C=C1[C@H](OC(=O)c2ccccc2)[C@@H](OC(C)=O)[C@@H](OC(C)=O)C(C)(C)/C=C/[C@H](C)[C@]2(O)C[C@@](C)(O)[C@H](OC(C)=O)[C@@H](C2=O)[C@H]1OC(=O)C(C)C` [EPIABEODENDROIDIN F], the Activity [4] is reported as “inhibitor [+]”.
`CC(=O)O[C@H]1[C@@H](OC(C)=O)C(C)(C)/C=C/[C@H](C)C(=O)[C@@]2(OC(C)=O)C[C@@](C)(OC(C)=O)[C@H](OC(C)=O)[C@@H]2[C@H]2OC(=O)CC[C@@]2(OC(C)=O)[C@H]1OC(=O)C(C)C` [TERRACINOLIDE B] was tested, and the Activity [5] was “inhibitor [+]”.
With `CC(=O)O[C@H]1[C@@H](OC(C)=O)C(C)(C)/C=C/[C@H](C)C(=O)[C@@]2(OC(C)=O)C[C@@](C)(OC(C)=O)[C@H](O)[C@@H]2[C@H]2OC(=O)CC[C@@]2(OC(C)=O)[C@@H]1OC(=O)C(C)C` [TERRACINOLIDE C] the Activity [6] was “inhibitor [+]”.
`CC(=O)O[C@H]1[C@@H](OC(C)=O)C(C)(C)/C=C/[C@H](C)C(=O)[C@@]2(OC(C)=O)C[C@@](C)(O)[C@H](OC(C)=O)[C@@H]2[C@H]2OC(=O)CC[C@@]2(OC(C)=O)[C@@H]1OC(=O)C(C)C` [TERRACINOLIDE K] was tested, and the Activity [7] was “inhibitor [+]”.
